Data set [1] in a line: Cytotoxicity against human KB3 cells expressing pcDNA3.1 assessed as decrease in cell viability after 72 hrs by MTT assay. To be noted: KB3, 72 h. The class given is functional, cell-based. The essentials: (§1)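 KB-3 cells electroporated with 5 μg plasmid (UGT1A10-pcDNA3.1, UGT2B4-pIRES or empty pcDNA3.1), cotransfected with GFP (140 V, 250 μF). Used 24 h later at 2000/well. Next day, drug up to 10 μM in 0.1% DMSO for 72 h. MTT read at 540 nm after 4 h. Triplicates, relative to vehicle. IC50 is 50% of control absorbance.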
For orientation: Formazan colour is commonly taken as a measure of viable cells.

Data set [2] is described as follows: Cytotoxicity against human KB3 cells expressing human UGT2B4 assessed as decrease in cell viability after 72 hrs by MTT assay. The class given is functional, cell-based. The settings on record: KB3, 72 h. A digest of the protocol:
as §1

The nature of data set [3]: Cell cycle arrest in human KB3 cells assessed as distribution at S phase at 8 uM after 24 hrs by propidium iodide staining-based FACS flow cytometric analysis. The class given is functional. (In general: In flow cytometry, cells or beads pass a laser one at a time.)
Data set [4] in a line: Cell cycle arrest in human KB3 cells assessed as distribution at G2/M phase at 8 uM after 24 hrs by propidium iodide staining-based FACS flow cytometric analysis. The class given is functional.
Data set [5] is described as follows: Cell cycle arrest in human KB3 cells assessed as reduction of cells at G1 phase at 8 uM after 24 hrs by propidium iodide staining-based FACS flow cytometric analysis. The class given is functional.
Data set [6] in a line: Cell cycle arrest in human KB3 cells assessed as distribution at G2 phase at 8 uM after 48 to 72 hrs by propidium iodide staining-based FACS flow cytometric analysis. The class given is functional.
Data set [7] in a line: Cell cycle arrest in human KB3 cells assessed as distribution at M phase at 8 uM after 48 to 72 hrs by propidium iodide staining-based FACS flow cytometric analysis. The class given is functional.
The nature of data set [8]: Cell cycle arrest in human KB3 cells assessed as distribution at subG1 DNA content at 8 uM after 72 hrs by propidium iodide staining-based FACS flow cytometric analysis (reference value: 3.4%). The class given is functional.
Data set [9] in a line: Cell cycle arrest in human KB3 cells overexpressing human UGT1A10 assessed as distribution at subG1 DNA content at 8 uM after 24 hrs by propidium iodide staining-based FACS flow cytometric analysis (reference value: 3.4%). The class given is functional. The settings on record: in the assay text read “72 hrs” for “24 hrs”. The essentials:
(§2)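 KB-3 cells were electroporated with a UGT1A10 expression plasmid (140 V, 250 μF), co-transfected with GFP, and used 24 h later. At 80% confluence they received 8 μM or 3 μM compound, or 0.1% DMSO, for 24–72 h. Cells were fixed in ice-cold 70% ethanol, stained with PI/RNase for 30 min in the dark, and analysed by flow cytometry for DNA content; at least two experiments.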

For data set [10], the target named is T1, UDP-glucuronosyltransferase 1A10 (Homo sapiens, UniProt Q9HAW8).
T1 sequence (Q9HAW8 whole entry): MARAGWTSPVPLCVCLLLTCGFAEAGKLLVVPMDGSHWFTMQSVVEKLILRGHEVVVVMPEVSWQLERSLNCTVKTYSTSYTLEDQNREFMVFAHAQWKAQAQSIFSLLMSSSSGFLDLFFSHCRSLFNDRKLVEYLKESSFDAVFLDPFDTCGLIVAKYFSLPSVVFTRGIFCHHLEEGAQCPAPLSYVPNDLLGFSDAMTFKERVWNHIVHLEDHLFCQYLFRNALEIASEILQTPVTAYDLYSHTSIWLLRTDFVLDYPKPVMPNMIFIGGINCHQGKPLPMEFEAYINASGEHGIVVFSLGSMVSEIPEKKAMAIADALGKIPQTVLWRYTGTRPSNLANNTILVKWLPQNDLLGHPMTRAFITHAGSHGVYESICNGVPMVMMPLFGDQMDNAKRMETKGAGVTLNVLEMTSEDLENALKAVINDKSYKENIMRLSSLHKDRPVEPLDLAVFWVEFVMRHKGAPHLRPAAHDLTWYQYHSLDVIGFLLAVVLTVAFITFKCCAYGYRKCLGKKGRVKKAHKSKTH
The data set is described as follows: Drug metabolism in human KB3 cells overexpressing human UGT1A10 assessed as enzyme-mediated metabolites formation at 30 uM for 24 to 72 hrs by HPLC analysis and electrospray ionization-mass spectrometry. The class given is ADME, cell-based. To be noted: kb3, 30 µM. The essentials:
(§3)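 Untransfected KB-3, or cells electroporated 24 h earlier with UGT1A10 or UGT2B4 plasmid, grown to 80% confluence and treated with 30 μM drug for 24, 48 or 72 h. Cells plus medium collected, washed, sonicated in ice-cold 60% methanol. Reverse-phase HPLC at 1 ml/min in 50 mM ammonium formate pH 3.2, with a 15–80% methanol gradient over 25 min, then to 100%. Positive-ion ESI-MS.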

The nature of data set [11]: Cell cycle arrest in human KB3 cells overexpressing human UGT1A10 assessed as accumulation of cells with 4N DNA content at 8 uM after 24 to 72 hrs by propidium iodide staining-based FACS flow cytometric analysis. The class given is functional. A digest of the protocol: as §2
The nature of data set [12]: Drug metabolism in human KB3 cells assessed as retention time at 30 uM for 24 to 72 hrs by HPLC analysis. The class given is ADME, cell-based. To be noted: kb3, 30 µM. A digest of the protocol:
as §3

The target in data set [13] is T1, UDP-glucuronosyltransferase 1A10. The data set is described as follows: Drug metabolism in human KB3 cells overexpressing human UGT1A10 assessed as enzyme-mediated metabolites formation at 30 uM for 24 to 72 hrs by HPLC analysis. The settings on record: kb3, 30 µM. The class given is ADME, cell-based. A digest of the protocol: as §3
The target in data set [14] is T2, UDP-glucuronosyltransferase 2B4 (Homo sapiens, UniProt P06133).
T2 sequence (P06133 whole entry): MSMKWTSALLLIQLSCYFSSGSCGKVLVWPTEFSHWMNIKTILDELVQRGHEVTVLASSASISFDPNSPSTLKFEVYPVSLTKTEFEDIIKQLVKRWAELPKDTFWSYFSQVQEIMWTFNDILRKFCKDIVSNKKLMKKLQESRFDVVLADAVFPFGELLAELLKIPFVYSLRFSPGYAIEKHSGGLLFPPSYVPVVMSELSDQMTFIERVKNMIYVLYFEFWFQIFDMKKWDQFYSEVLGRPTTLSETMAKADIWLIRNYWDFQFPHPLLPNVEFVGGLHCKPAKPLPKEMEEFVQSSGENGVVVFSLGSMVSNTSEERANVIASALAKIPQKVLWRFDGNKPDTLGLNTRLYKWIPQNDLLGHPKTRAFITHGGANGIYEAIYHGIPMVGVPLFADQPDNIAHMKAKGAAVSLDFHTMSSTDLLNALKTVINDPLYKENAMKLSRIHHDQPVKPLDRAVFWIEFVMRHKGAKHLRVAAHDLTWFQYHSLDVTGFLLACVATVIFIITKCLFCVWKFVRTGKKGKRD
The data set can be described thus: Drug metabolism in human KB3 cells overexpressing human UGT2B4 assessed as enzyme-mediated metabolites formation at 30 uM for 24 to 72 hrs by HPLC analysis. The settings on record: kb3, 30 µM. The class given is ADME, cell-based. The essentials:
as §3

Data set [15] can be described thus: Cytotoxicity against human KB3 cells assessed as decrease in cell viability after 72 hrs by MTT assay. The class given is functional, cell-based. To be noted: KB3, 72 h. A digest of the protocol:
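KB-3 (HeLa variant) cells, untransfected, in DMEM with 10% FBS at 37 °C, 5% CO2, seeded 2000/well. Next day, drug added at concentrations up to 10 μM, final 0.1% DMSO; vehicle controls. MTT read at 540 nm after 4 h, following DMSO solubilisation. Triplicate points, relative to vehicle. IC50 is the concentration giving 50% of control absorbance. Repeated independently.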

A short description of data set [16]: Cytotoxicity against human KB3 cells expressing human UGT1A10 assessed as decrease in cell viability after 72 hrs by MTT assay. The class given is functional, cell-based. To be noted: KB3, 72 h. The essentials: as §1
Data set [17] is described as follows: Cell cycle arrest in human KB3 cells assessed as distribution at S phase at 3 uM after 24 hrs by propidium iodide staining-based FACS flow cytometric analysis. The class given is functional.
Data set [18] is described as follows: Cell cycle arrest in human KB3 cells assessed as distribution at G2 phase at 3 uM after 24 hrs by propidium iodide staining-based FACS flow cytometric analysis. The class given is functional.
Data set [19] can be described thus: Cell cycle arrest in human KB3 cells assessed as distribution at M phase at 3 uM after 24 hrs by propidium iodide staining-based FACS flow cytometric analysis. The class given is functional.
Data set [20] in a line: Cell cycle arrest in human KB3 cells overexpressing human UGT1A10 assessed as distribution at subG1 DNA content at 3 uM after 24 hrs by propidium iodide staining-based FACS flow cytometric analysis (reference value: 3.4%). The class given is functional. The settings on record: in the assay text read “72 hrs” for “24 hrs”. The essentials:
as §2

Data set [21] in a line: Cell cycle arrest in human KB3 cells overexpressing human UGT1A10 assessed as accumulation of cells with 4N DNA content at 3 uM after 24 to 72 hrs by propidium iodide staining-based FACS flow cytometric analysis. The class given is functional. A digest of the protocol: as §2
Data set [22] in a line: Cell cycle arrest in human KB3 cells assessed as distribution at subG1 DNA content at 3 uM after 72 hrs by propidium iodide staining-based FACS flow cytometric analysis (reference value: 3.4%).

Molecules are shown by their SMILES. Activity calls are given as the source filed them. The rule behind the calls is not given here.

`CN(C)CCCNc1ccc2nnn3c4ccc(O)cc4c(=O)c1c23.Cl`: the IC50 (usually the concentration that gives 50% inhibition) was 260 nM in data set [1], 261 nM in data set [2], 263 nM in data set [15] and 180 nM in data set [16]. In addition, the result in data set [3], in data set [4], in data set [5], in data set [6], in [7] and in [11] was Active. The Activity in data set [8] was found to be 18.7%; in data set [9] it was 37.2%. The Drug metabolism result is on record as “metabolite_detected” in data set [10], “metabolite_detected” in data set [13] and “metabolite_not_detected” in [14]. The Retention_time in data set [12] is 18 min.
Turning to `CCN(CC)CCNc1ccc2ncn3c4ccc(O)cc4c(=O)c1c23.Cl`, the IC50 in [1] was 102 nM; in [2], 113 nM; in [15], 106 nM; in [16] it was 131 nM. Further, the result in data set [17], in data set [18], in data set [19] and in data set [21] was Active. Besides, the Activity in data set [20] stood at 22.4%; in data set [22], 16.9%. Further, the Drug metabolism result in [10] is given as “metabolite_detected”; in data set [13], “metabolite_detected”; in data set [14] it was “metabolite_not_detected”. Further, in [12], the Retention_time came to 15 min.

The values above are taken from ChEMBL document CHEMBL3525991, “Metabolic transformation of antitumor acridinone C-1305 but not C-1311 via selective cellular expression of UGT1A10 increases cytotoxic response: implications for clinical use” (Drug Metab Dispos, 2013).
